{"data": "Measurements gathered from unrelated publications", "PSMB8": "Proteasome subunit beta type-8 (PSMB8, Homo sapiens, UniProt P28062)", "DHODH": "Dihydroorotate dehydrogenase (quinone), mitochondrial (DHODH, Homo sapiens, UniProt Q02127)", "PDGFRB": "Platelet-derived growth factor receptor beta (PDGFRB, Homo sapiens, UniProt P09619)", "TYMS": "Thymidylate synthase (TYMS, Homo sapiens, UniProt P04818)", "note": "Lines come from different studies, so protocols differ."}
{"Structure (SMILES)": "Cc1ncc(C(=O)N[C@@H](CC(C)C)C(=O)N[C@@H](CC2CCC3CCCCC3C2)C(=O)N[C@H](/C=C/S(C)(=O)=O)Cc2ccc(CN)cc2)s1 (some centres unmarked)", "target": "PSMB8", "read-out": "enzyme activity", "action": "inhibitor", "notes": "lysate", "IC50 [µM]": 3.24}
{"Structure (SMILES)": "N#Cc1ccc(COc2cccc(C3CCN(Cc4nc5ccc(C(=O)O)cc5n4C[C@@H]4CCO4)CC3)n2)c(F)c1", "target": "Glucagon receptor (GCGR, Homo sapiens, UniProt P47871)", "read-out": "cAMP", "action": "antagonist", "IC50 [µM]": "> 20"}
{"Structure (SMILES)": "CC(C)C[C@H](NC(=O)c1cc(Cl)ccc1Cl)C(=O)N[C@@H](CC(C)C)C(=O)N[C@H](/C=C/S(C)(=O)=O)Cc1ccc(CN)cc1", "target": "PSMB8", "read-out": "enzyme activity", "action": "inhibitor", "notes": "lysate", "IC50 [µM]": 1.83}
{"Structure (SMILES)": "CC/C(=N\\NC(=O)C(C)Nc1ccccc1)c1ccc(O)c(C)c1O (centres unmarked)", "target": "Ribosomal protein S6 kinase beta-1 (RPS6KB1, Homo sapiens, UniProt P23443)", "read-out": "enzyme activity", "action": "inhibitor", "IC50 [µM]": 0.0335}
{"Structure (SMILES)": "Cc1cc(Nc2ccc(C(C)(C)C)cc2)n2ncnc2n1", "target": "DHODH", "read-out": "enzyme activity", "action": "inhibitor", "IC50 [µM]": "> 100"}
{"Structure (SMILES)": "CC(C)=CCC[C@@H](C)c1ccc(C)c(O)c1", "target": "UDP-glucuronosyltransferase 1A1 (UGT1A1, Homo sapiens, UniProt P22309)", "read-out": "enzyme activity", "action": "inhibitor", "time": "90 min", "IC50 [µM]": 11.3}
{"Structure (SMILES)": "Cc1ncc(C(=O)N[C@@H](CC(C)C)C(=O)N[C@@H](CC2CCC(C)CC2)C(=O)N[C@H](/C=C/S(C)(=O)=O)Cc2ccc(CN)cc2)s1 (some centres unmarked)", "target": "PSMB8", "read-out": "enzyme activity", "action": "inhibitor", "notes": "lysate", "IC50 [µM]": "> 10"}
{"Structure (SMILES)": "O=C1N[C@H]2n3c(cc(Br)c3Br)C(=O)N3CCC[C@]23N1 (racemic)", "target": "Proteasome subunit beta type-8, chymotrypsin-like site (PSMB8, Homo sapiens, UniProt P28062)", "read-out": "enzyme activity", "action": "inhibitor", "IC50 [µM]": 6.7}
{"Structure (SMILES)": "CC(C)C[C@H](NC(=O)c1ccc(-c2ccccc2)nc1)C(=O)N[C@@H](CC(C)C)C(=O)N[C@H](/C=C/S(C)(=O)=O)Cc1ccc(CN)cc1", "target": "PSMB8", "read-out": "enzyme activity", "action": "inhibitor", "notes": "lysate", "IC50 [µM]": "> 10"}
{"Structure (SMILES)": "O=C(CSc1ncn[nH]1)Nc1ccc(C23CC4CC(CC(C4)C2)C3)cc1", "target": "Transcriptional enhancer factor TEF-4 (TEAD2, Homo sapiens, UniProt Q15562)", "read-out": "enzyme activity", "action": "inhibitor", "IC50 [µM]": 0.71}
{"Structure (SMILES)": "Cc1cnc(-c2ccc(-c3ccc(NC(=O)Nc4c(F)cc(F)cc4F)cc3F)c3c2C(=O)NC3)[nH]1", "target": "PDGFRB", "read-out": "enzyme activity", "action": "inhibitor", "IC50 [µM]": 0.0104}
{"Structure (SMILES)": "COc1ccc(C[C@H](NC(=O)[C@H](C)NC(=O)CN2CCOCC2)C(=O)N[C@@H](CC2CCC(OC)CC2)C(=O)[C@@]2(C)CO2)cc1 (some centres unmarked)", "target": "PSMB8", "read-out": "enzyme activity", "action": "inhibitor", "notes": "lysate", "IC50 [µM]": 3.98}
{"Structure (SMILES)": "CCOC(=O)C1CCN(C(=O)c2ccc(N(CC)Cc3cnc4nc(N)nc(N)c4n3)cc2)CC1", "target": "TYMS", "read-out": "enzyme activity", "action": "inhibitor", "IC50 [µM]": 91.9}
{"Structure (SMILES)": "Cc1nc(Nc2ccc(C(F)(F)F)cc2)c2c(C(F)(F)F)noc2n1", "target": "DHODH", "read-out": "enzyme activity", "action": "inhibitor", "method": "absorbance", "IC50 [µM]": 18}
{"Structure (SMILES)": "Oc1ccc(Cl)cc1Nc1nc(NCC2CCCO2)c2ccccc2n1 (centres unmarked)", "target": "Lysosomal acid glucosylceramidase (GBA1, Homo sapiens, UniProt P04062, R534H)", "read-out": "enzyme activity", "action": "inhibitor", "IC50 [µM]": 19}
{"Structure (SMILES)": "CN1CCN(c2ccc(Nc3ncc4cc(C#N)c(=O)n(C5CCCC5)c4n3)cc2)CC1", "target": "Dual specificity tyrosine-phosphorylation-regulated kinase 1A (DYRK1A, Homo sapiens, UniProt Q13627)", "read-out": "enzyme activity", "action": "inhibitor", "IC50 [µM]": 0.807}
{"Structure (SMILES)": "CCCN(C)Cc1cc(-c2[nH]c3cccc(F)c3c(=O)c2C)ccc1Cc1ccc(OC(F)(F)F)cc1", "target": "DHODH", "read-out": "enzyme activity", "action": "inhibitor", "IC50 [µM]": "> 10"}
{"Structure (SMILES)": "Nc1nc(N)c2nc(CNc3ccc(C(=O)N4CCC(C(=O)O)CC4)cc3)cnc2n1", "target": "TYMS", "read-out": "enzyme activity", "action": "inhibitor", "IC50 [µM]": 67}
{"Structure (SMILES)": "Nc1ncnc2c1ncn2[C@@H]1O[C@H](CSCCNC(=O)NCc2ccccc2)[C@@H](O)[C@H]1O", "target": "Protein arginine N-methyltransferase 7 (PRMT7, Homo sapiens, UniProt Q9NVM4)", "read-out": "enzyme activity", "action": "inhibitor", "method": "radiometric", "IC50 [µM]": "< 2.4"}
{"Structure (SMILES)": "Cc1nc(NC2CCc3cc(Cl)ccc3C2)c2c(C)noc2n1 (centres unmarked)", "target": "DHODH", "read-out": "enzyme activity", "action": "inhibitor", "method": "absorbance", "IC50 [µM]": "> 100"}
{"Structure (SMILES)": "Cc1ncc(C(=O)N[C@@H](CC(C)C)C(=O)N[C@@H](CC2CCC(C3CCCCC3)CC2)C(=O)N[C@H](/C=C/S(C)(=O)=O)Cc2ccc(CN)cc2)s1 (some centres unmarked)", "target": "PSMB8", "read-out": "enzyme activity", "action": "inhibitor", "notes": "lysate", "IC50 [µM]": "> 10"}
{"Structure (SMILES)": "Cc1cc(Nc2cc3ncccc3c(N[C@@H]3C[C@H]4CC[C@@H](C3)N4CCC#N)n2)n[nH]1", "target": "PDGFRB", "read-out": "target engagement in cells", "action": "inhibitor", "method": "BRET", "IC50 [µM]": "> 10"}
{"Structure (SMILES)": "CC(C)C[C@H](NC(=O)[C@H](Cc1ccccc1)N=[N+]=[N-])C(=O)N[C@@H](CC(C)(C)F)C(=O)N[C@H](/C=C/S(C)(=O)=O)Cc1ccc(CN)cc1", "target": "PSMB8", "read-out": "enzyme activity", "action": "inhibitor", "notes": "lysate", "IC50 [µM]": 2.34}
{"Structure (SMILES)": "NC(=O)C1CCN(C(=O)c2ccc(NCc3cnc4nc(N)nc(N)c4n3)cc2)CC1", "target": "TYMS", "read-out": "enzyme activity", "action": "inhibitor", "IC50 [µM]": 42}
{"Structure (SMILES)": "C[C@@H]1O[C@H](CNS(=O)(=O)c2ccc(C#CC3CC3)s2)[C@@H](O)[C@H](O)[C@@H]1O", "target": "Fucose-binding lectin PA-IIL (lecB, Pseudomonas aeruginosa, UniProt Q9HYN5)", "read-out": "enzyme activity", "action": "inhibitor", "IC50 [µM]": 2.5}
{"Structure (SMILES)": "COc1ccc(C[C@H](NC(=O)[C@H](C)NC(=O)CN2CCOCC2)C(=O)N[C@@H](CC2CCC(C(F)(F)F)CC2)C(=O)[C@@]2(C)CO2)cc1 (some centres unmarked)", "target": "PSMB8", "read-out": "enzyme activity", "action": "inhibitor", "notes": "lysate", "IC50 [µM]": 0.191}
{"Structure (SMILES)": "CCn1ncc2c1-c1cnc(N)c(c1)O[C@H](C)c1cc(F)ccc1-c1nn(C)nc1C2", "target": "Ephrin type-A receptor 1 (EPHA1, Homo sapiens, UniProt P21709)", "read-out": "enzyme activity", "action": "inhibitor", "method": "radiometric", "IC50 [µM]": 0.285}
{"Structure (SMILES)": "Cc1cccn2c(Nc3ccc(Cl)cc3)c(-c3ccc(S(C)(=O)=O)cc3)nc12", "target": "Prostaglandin G/H synthase 2 (PTGS2, Homo sapiens, UniProt P35354)", "read-out": "enzyme activity", "action": "inhibitor", "IC50 [µM]": 0.14}
{"Structure (SMILES)": "CCOc1ccc2c(-c3cc(C)nc(Nc4cc(OC)cc(C(F)(F)F)c4)n3)cnn2n1", "target": "Dual specificity tyrosine-phosphorylation-regulated kinase 3 (DYRK3, Homo sapiens, UniProt O43781)", "read-out": "enzyme activity", "action": "inhibitor", "IC50 [µM]": "> 10"}
{"Structure (SMILES)": "Cc1nc(Nc2ccc(S(F)(F)(F)(F)F)cc2)c2c(C(F)(F)F)noc2n1", "target": "DHODH", "read-out": "enzyme activity", "action": "inhibitor", "method": "absorbance", "IC50 [µM]": "> 100"}
{"Structure (SMILES)": "COc1ccc(S(=O)(=O)ON=C2C=C(C)C(=O)C(C)=C2)cc1", "target": "Histone acetyltransferase KAT7 (KAT7, Homo sapiens, UniProt O95251)", "read-out": "enzyme activity", "action": "inhibitor", "method": "radiometric", "IC50 [µM]": "> 100"}
{"Structure (SMILES)": "O=C(N=Nc1c(O)[nH]c2ccccc12)c1cccs1", "target": "TYMS", "read-out": "enzyme activity", "action": "inhibitor", "method": "radiometric", "IC50 [µM]": 260}
